Assay results published in ChEMBL document CHEMBL1811909, “Synthesis and antiproliferative activity of novel 2-aryl-4-benzoyl-imidazole derivatives targeting tubulin polymerization” (Bioorg Med Chem, 2011).

How the values were obtained:
Liver [1] = assay: Half life in mouse liver microsomes at 0.5 uM by LC-MS analysis; type: ADME, Microsome
Outline: (§1)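 Compound at 0.5 µM incubated with 1 mg/mL liver microsomal protein at 37 °C with shaking. […] Samples taken at 5, 10, 20, 30, 60 and 90 min and quenched with acetonitrile containing internal standard. After centrifugation, the supernatant was analysed by LC-MS/MS.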

Liver microsomes [2] = assay: Metabolic stability of the compound in human liver microsomes at […] up to 90 mins by LC-MS analysis; type: ADME, Microsome
Outline: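 Aliquots were drawn at 5, 10, 20, 30, 60 and 90 min and quenched in acetonitrile containing internal standard. After centrifugation, supernatants were measured by LC-MS/MS to follow parent loss and derive half-life.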

Liver microsomes [3] = assay: Half life in rat liver microsomes at 0.5 uM by LC-MS analysis; type: ADME, Microsome; outline: as §1
Liver microsomes [4] = assay: Metabolic stability of the compound in human liver microsomes at 0.5 uM up to 90 mins by LC-MS analysis; type: ADME, Microsome
Liver [5] = assay: Metabolic stability of the compound in dog liver microsomes at 0.5 uM up to 90 mins by LC-MS analysis; type: ADME, Canis lupus familiaris, Microsome; outline: as §1
Bos taurus = organism: Bos taurus; assay: Inhibition of bovine brain tubulin polymerization after 15 mins by spectrophotometric analysis
Outline: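 Bovine brain tubulin (>97% pure, 0.4 mg per assay) mixed with compound at 5, 10 or 20 µM, with 5% DMSO as vehicle control. Buffer: 80 mM PIPES, 2.0 mM MgCl2, 0.5 mM EGTA, 1 mM GTP, pH 6.9. Polymerization followed at 37 °C as absorbance at 340 nm, read every minute for 15 min.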

Question: What does the source list for `COc1cc(C(=O)c2c[nH]c(-c3ccc(C)cc3)n2)cc(OC)c1OC`?
Answer: t1/2 (Liver [1]): 12 min; Stability (Liver microsomes [2]): Stable; t1/2 (Liver microsomes [3]): 20 min; Stability (Liver microsomes [4]): Stable; Stability (Liver [5]): Stable; inhibition (Bos taurus): Dose-dependent effect
